Assay results: ChEMBL document CHEMBL1955792, “Potent norovirus inhibitors based on the acyclic sulfamide scaffold” (Bioorg Med Chem, 2012)
Calls of active or inactive are those of the source. The calls are words filed in the database; no cut-off is given here.

Tests used:
[1] = Cytotoxicity against human HG23 cells at 48 hrs; format: cell-based; settings: for CC50 at 48 h: HG23 cells, read-out: TD50; for CC50: hg23, 48 h, 48 h, read-out: TD50 (the source's name)
Summary of the method: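 Norwalk virus replicon-harboring HG23 cells were treated with compound for 48 h, then assayed with a commercial cell cytotoxicity kit. The median toxic dose (TD50) was calculated from this read-out. Values are the average of two independent experiments ± standard deviation.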

[2] = test system: Norovirus; test: Antiviral activity against Norovirus infected in HG23 cells assessed as inhibition of viral replication at 24 hrs by qRT-PCR analysis; format: functional; settings: read-out: ED50 (the source's name)
Summary of the method: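 Norwalk virus replicon-bearing HG23 cells were treated with compound, and NV genome levels were quantified by qRT-PCR at 24 h post-treatment. ED50 was derived from the reduction in genome levels. Values are the average of two independent experiments ± standard deviation.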

[3] = Therapeutic index, ratio of TD50 for human HG23 cells to ED50 for Norovirus infected in HG23 cells; format: cell-based; settings: for selectivity ratio: HG23 cells, read-out: Ratio TD50/ED50; for Ratio TD50/ED50: hg23
Summary of the method: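 TD50 in HG23 replicon cells was measured with a cell cytotoxicity assay kit after 48 h of treatment. […] The index is TD50 divided by ED50.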

[4] = test system: Norovirus; test: Inhibition of Norovirus 3C protease

| SMILES | EC50 ([2]; Norovirus, HG23, 24 h) | inhibition [4] | further results |
| --- | --- | --- | --- |
| CSCCC(NS(=O)(=O)NCc1cccc(Oc2ccccc2)c1)C(=O)NCCN1CCOCC1 (racemic; 6d) [listing 1 of 2 here] | 4.5 µM | – | CC50 at 48 h [1]: 124 µM; selectivity ratio [3]: > 27 |
| CCOC(=O)N1CCN(C(=O)CNS(=O)(=O)NCc2cccc(Oc3ccccc3)c2)CC1 | 8.2 µM | inactive | CC50 at 48 h [1]: 130 µM |
| O=C(CNS(=O)(=O)NCc1cccc(Oc2ccccc2)c1)N1CCN(Cc2ccccc2)CC1 [listing 1 of 2 here] | – | inactive | – |
| CN(CC(=O)NCCN1CCOCC1)S(=O)(=O)NCc1cccc(Oc2ccccc2)c1 [listing 1 of 2 here] | 5.2 µM | – | CC50 at 48 h [1]: 320 µM; Ratio TD50/ED50 [3]: 63 |
| COC(=O)C1CCC(NC(=O)CNS(=O)(=O)NCc2cccc(Oc3ccccc3)c2)CC1 (configuration not stated) | > 10 µM | inactive | CC50 at 48 h [1]: 75 µM |
| O=C(CNS(=O)(=O)NCc1cccc(Oc2ccccc2)c1)NCCN1CCOCC1 [listing 1 of 3 here] | – | – | CC50 [1]: 330 µM; EC50 [2]: 5.1 µM; selectivity ratio [3]: 65 |
| CC(NS(=O)(=O)NCc1cccc(Oc2ccccc2)c1)C(=O)NCCN1CCOCC1 (racemic; 6b) [listing 1 of 2 here] | – | inactive | – |
| COC(=O)C1CCN(C(=O)CNS(=O)(=O)NCc2cccc(Oc3ccccc3)c2)CC1 | > 10 µM | inactive | – |
| O=C(CNS(=O)(=O)NCc1cccc(Oc2ccccc2)c1)NCCc1ccccc1 | > 10 µM | inactive | – |
| CSCCC(NS(=O)(=O)NCc1cccc(Oc2ccccc2)c1)C(=O)NCCN1CCOCC1.Cl (racemic; 7d) | – | – | CC50 [1]: 230 µM; Ratio TD50/ED50 [3]: 54 |
| O=C(CN(Cc1ccccc1)S(=O)(=O)NCc1cccc(Oc2ccccc2)c1)NCCN1CCOCC1 [listing 1 of 3 here] | – | – | CC50 [1]: 55 µM; EC50 [2]: 3.9 µM |
| O=C(CNS(=O)(=O)NCc1cccc(Oc2ccccc2)c1)NC1CCC(C(=O)O)CC1 (configuration not stated) | > 10 µM | inactive | – |
| Cl.O=C(CNS(=O)(=O)NCc1cccc(Oc2ccccc2)c1)N1CCN(Cc2ccccc2)CC1 | – | – | CC50 [1]: 120 µM; EC50 [2]: 5.7 µM; Ratio TD50/ED50 [3]: 21 |
| CN(CC(=O)NCCN1CCOCC1)S(=O)(=O)NCc1cccc(Oc2ccccc2)c1.Cl | – | – | CC50 [1]: 235 µM; EC50 [2]: 10.1 µM; Ratio TD50/ED50 [3]: 24 |
| O=C(CN(Cc1ccccc1)S(=O)(=O)NCc1cccc(Oc2ccccc2)c1)NCCN1CCOCC1 [listing 2 of 3 here] | – | inactive | – |
| CN(CC(=O)NCCN1CCOCC1)S(=O)(=O)NCc1cccc(Oc2ccccc2)c1 [listing 2 of 2 here] | – | inactive | – |

| SMILES | EC50 ([2]; Norovirus, HG23, 24 h) | inhibition [4] | further results |
| --- | --- | --- | --- |
| O=C(O)C1CCN(C(=O)CNS(=O)(=O)NCc2cccc(Oc3ccccc3)c2)CC1 | > 10 µM | inactive | – |
| CSCCC(NS(=O)(=O)NCc1cccc(Oc2ccccc2)c1)C(=O)NCCN1CCOCC1 (racemic; 7d) | – | inactive | – |
| CSCCC(NS(=O)(=O)NCc1cccc(Oc2ccccc2)c1)C(=O)NCCN1CCOCC1 (racemic; 6d) [listing 2 of 2 here] | – | inactive | – |
| O=C(CNS(=O)(=O)NCc1cccc(Oc2ccccc2)c1)NCc1ccco1 | > 10 µM | inactive | – |
| COC(=O)CNS(=O)(=O)NCc1cccc(Oc2ccccc2)c1 | > 10 µM | inactive | – |
| CC(NS(=O)(=O)NCc1cccc(Oc2ccccc2)c1)C(=O)NCCN1CCOCC1 (racemic; 6b) [listing 2 of 2 here] | > 10 µM | – | – |
| O=C(CNS(=O)(=O)NCc1cccc(Oc2ccccc2)c1)NCCN1CCOCC1 [listing 2 of 3 here] | – | inactive | – |
| O=C(O)CCCCN1CCN(Cc2cccc(Oc3ccccc3)c2)S1(=O)=O | 6.1 µM | – | – |
| O=S1(=O)NCCN1Cc1cccc(Oc2ccccc2)c1 | 4.1 µM | – | – |
| O=C(CNS(=O)(=O)NCc1cccc(Oc2ccccc2)c1)N1CCN(Cc2ccccc2)CC1 [listing 2 of 2 here] | 5.5 µM | – | CC50 at 48 h [1]: 145 µM; selectivity ratio [3]: 26 |
| O=C(CN(Cc1ccccc1)S(=O)(=O)NCc1cccc(Oc2ccccc2)c1)NCCN1CCOCC1 [listing 3 of 3 here] | 3.8 µM | – | CC50 at 48 h [1]: 45 µM |
| O=C(CNS(=O)(=O)NCc1cccc(Oc2ccccc2)c1)NCc1ccccc1 | 8.1 µM | inactive | CC50 at 48 h [1]: 47 µM |
| CC(NS(=O)(=O)NCc1cccc(Oc2ccccc2)c1)C(=O)NCCN1CCOCC1 (racemic; 7b) | – | inactive | – |
| O=C(CNS(=O)(=O)NCc1cccc(Oc2ccccc2)c1)NCCN1CCOCC1 [listing 3 of 3 here] | 8.5 µM | – | CC50 at 48 h [1]: 165 µM |
| CCCC(NS(=O)(=O)NCc1cccc(Oc2ccccc2)c1)C(=O)NCCN1CCOCC1 (racemic) | > 10 µM | inactive | – |
| O=S1(=O)N(CCN2CCOCC2)CCN1Cc1cccc(Oc2ccccc2)c1 | 4.2 µM | – | CC50 at 48 h [1]: 51 µM |
